This note sets out measurements from ChEMBL document CHEMBL1121432, “Tricyclics with analgesic and antidepressant activity. 1. [[(Alkylamino)ethyl]thio]dibenz[b,f]oxepins and 10,11-dihydro derivatives” (1980).

Assay type in all cases: functional
Experiment [1] concerns Mus musculus. The experiment in a line: Delay in response to noxious heat stimuli in mice by tail flick method after subcutaneous administration. The conditions noted are these: sc.
For experiment [2], the system named is Mus musculus. The experiment in a line: Anticonvulsant activity to prevent pentamethylenetetrazole (MTZ) induced lethality in mice after oral administration.
Experiment [3] deals with Mus musculus. The experiment in a line: Antidepressant activity to prevent tetrabenazine induced ptosis (TBZ) in mice after intraperitoneal administration. The conditions noted are these: ip.
Experiment [4] relates to Mus musculus. The experiment in a line: Analgesic activity for the inhibition of phenylquinone induced writhing (PQW) after subcutaneous administration to mice. The conditions noted are these: sc.
Experiment [5] has as its system Mus musculus. The experiment in a line: Antipsychotic activity to prevent amphetamine induced lethality in mice after oral administration. A digest of the protocol: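 Male CD-1 mice in groups of ten, 18-28 g, dosed orally; controls got distilled water-Tween 80. d-Amphetamine sulfate 21 mg/kg sc 60 min post-drug, then aggregated five per wire cage at 80-84 °F. Dead mice replaced by marked untreated mice every 15 min. Deaths counted at 5 h post-amphetamine.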

Experiment [6] deals with Mus musculus. The experiment in a line: Tested for antipsychotic activity to prevent amphetamine induced lethality in mice after intraperitoneal administration. The following applies: ip. An outline of the steps:
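Male CD-1 mice in groups of ten, 18-28 g, dosed ip; controls got distilled water-Tween 80. d-Amphetamine sulfate 21 mg/kg sc 60 min later, then aggregated five per wire cage at 80-84 °F. Dead mice replaced by marked untreated mice every 15 min. Deaths counted at 5 h post-amphetamine.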

For experiment [7], the system named is Mus musculus. The experiment in a line: Tested for analgesic activity for the inhibition of phenylquinone induced writhing (PQW) after oral administration to mice.

`CNCCSC1Cc2ccccc2Oc2ccccc21` (stereo unspecified): the ED50 in the experiment on Mus musculus [1] was 11.6 mg/kg; with Mus musculus [2], 50 mg/kg; in the experiment on Mus musculus [3], 0.9 mg/kg; in the experiment on Mus musculus [4], 4.8 mg/kg; in the experiment with Mus musculus [5], greater than 20 mg/kg.
As to `c1ccc2c(c1)CC(SCCN1CCOCC1)c1ccccc1O2` (stereo unspecified), the ED50 is greater than 25 mg/kg with Mus musculus [1]; greater than 50 mg/kg with Mus musculus [2]; greater than 20 mg/kg in the experiment on Mus musculus [3]; less than 25 mg/kg in the experiment on Mus musculus [4]; greater than 20 mg/kg with Mus musculus [5].
For the molecule `CN(C)CCSC1=Cc2ccccc2Oc2ccccc21`, the ED50 in the experiment with Mus musculus [1] is greater than 25 mg/kg; in the experiment on Mus musculus [2], 50 mg/kg; with Mus musculus [3], 8.4 mg/kg; in the experiment on Mus musculus [4], 5.8 mg/kg; in the experiment on Mus musculus [5] it was greater than 20 mg/kg.
With `CN(CCSC1=Cc2ccccc2Oc2ccccc21)CC1CC1`, the ED50 was greater than 25 mg/kg in the experiment on Mus musculus [1], greater than 50 mg/kg in the experiment on Mus musculus [2], greater than 20 mg/kg in the experiment with Mus musculus [3] and 6 mg/kg in the experiment on Mus musculus [4].
With `CNCCSC1Cc2ccccc2Oc2ccc(SC)cc21` (stereo unspecified), the median effective dose (ED50) was greater than 25 mg/kg with Mus musculus [1]; 50 mg/kg in the experiment with Mus musculus [2]; 12.7 mg/kg in the experiment with Mus musculus [3]; 6.4 mg/kg in the experiment on Mus musculus [4]; greater than 20 mg/kg in the experiment with Mus musculus [5].
`CN(C)CCSC1=Cc2ccccc2Oc2ccc(F)cc21`: the ED50 is 23.9 mg/kg in the experiment with Mus musculus [1], greater than 50 mg/kg in the experiment with Mus musculus [2], 10.3 mg/kg in the experiment on Mus musculus [4] and greater than 20 mg/kg in the experiment on Mus musculus [5].
With `CNCCSC1=Cc2ccccc2Oc2ccccc21`, the figures for the ED50 with Mus musculus [1], with Mus musculus [2] and with Mus musculus [6] were 11.6 mg/kg, 50 mg/kg and greater than 20 mg/kg, respectively.
Take `CNCCSC1=Cc2ccccc2Oc2ccc(SC)cc21`: the ED50 is greater than 25 mg/kg in the experiment on Mus musculus [1]; greater than 50 mg/kg in the experiment with Mus musculus [2]; 6.1 mg/kg with Mus musculus [3]; less than 25 mg/kg with Mus musculus [4]; greater than 20 mg/kg with Mus musculus [5].
Consider `O=C(c1ccc(F)cc1)C1CCN(CCSC2Cc3ccccc3Oc3ccccc32)CC1` (stereo unspecified), for which the ED50 with Mus musculus [1] was greater than 25 mg/kg; in the experiment on Mus musculus [2], greater than 50 mg/kg; with Mus musculus [7], 9.5 mg/kg; in the experiment on Mus musculus [3] it was greater than 20 mg/kg; with Mus musculus [4] it was 10.9 mg/kg; with Mus musculus [5], greater than 20 mg/kg.
Take `CSc1ccc2c(c1)C(SCCN(C)C)Cc1ccccc1O2` (stereo unspecified): the ED50 in the experiment with Mus musculus [1] was greater than 25 mg/kg; with Mus musculus [2], greater than 50 mg/kg; in the experiment on Mus musculus [3] it was 16 mg/kg; in the experiment on Mus musculus [4], 10.4 mg/kg; with Mus musculus [5], greater than 20 mg/kg.
Regarding `CN(C)CCSC1Cc2ccccc2Oc2ccccc21` (stereo unspecified), the ED50 with Mus musculus [1] was greater than 25 mg/kg; with Mus musculus [2] it was 50 mg/kg; with Mus musculus [4], greater than 25 mg/kg; in the experiment on Mus musculus [5], greater than 20 mg/kg.
For the molecule `CSc1ccc2c(c1)C(SCCN(C)C)=Cc1ccccc1O2`, the ED50 in the experiment with Mus musculus [1] was 14.1 mg/kg; with Mus musculus [2] it was greater than 50 mg/kg; with Mus musculus [3], 9.4 mg/kg; with Mus musculus [4], 5.3 mg/kg; in the experiment on Mus musculus [5], greater than 20 mg/kg.
Consider `CNCCSC1Cc2ccccc2Oc2ccc(Cl)cc21` (stereo unspecified), for which the ED50 was 22.4 mg/kg in the experiment with Mus musculus [1]; less than 50 mg/kg with Mus musculus [2]; 11.3 mg/kg in the experiment on Mus musculus [7]; 1.5 mg/kg in the experiment with Mus musculus [3]; 5.3 mg/kg with Mus musculus [4]; greater than 20 mg/kg in the experiment with Mus musculus [5].
As to `CNCCSC1=Cc2ccccc2Oc2ccc(Cl)cc21`, the ED50 in the experiment with Mus musculus [1] is greater than 25 mg/kg; in the experiment on Mus musculus [2], greater than 50 mg/kg; in the experiment on Mus musculus [3], 5.9 mg/kg; in the experiment on Mus musculus [4] it was 16 mg/kg; in the experiment on Mus musculus [5], greater than 20 mg/kg.
As to `Br.CCN(CC)CCSC1Cc2ccccc2Oc2ccc(SC)cc21` (stereo unspecified), the ED50 in the experiment on Mus musculus [1] was greater than 25 mg/kg; in the experiment on Mus musculus [2], greater than 50 mg/kg; with Mus musculus [3], greater than 20 mg/kg; in the experiment with Mus musculus [4], 25 mg/kg; in the experiment on Mus musculus [5] it was greater than 20 mg/kg.
With `Br.CN1CCN(CCSC2Cc3ccccc3Oc3ccccc32)CC1` (stereo unspecified), the ED50 in the experiment on Mus musculus [1] is greater than 25 mg/kg; with Mus musculus [2] it was greater than 50 mg/kg; with Mus musculus [3] it was greater than 20 mg/kg; with Mus musculus [4], 6.3 mg/kg.
With `CN(C)CCSC1Cc2ccccc2Oc2ccc(Cl)cc21` (stereo unspecified), the ED50 with Mus musculus [1] was greater than 25 mg/kg; in the experiment on Mus musculus [2] it was 30 mg/kg; with Mus musculus [4], less than 25 mg/kg.
The corresponding values for `C1=C(SCCN2CCOCC2)c2ccccc2Oc2ccccc21` are greater than 25 mg/kg, greater than 50 mg/kg and greater than 25 mg/kg.
Consider `CSc1ccc2c(c1)C(SCCN(C(C)C)C(C)C)=Cc1ccccc1O2`, for which the median effective dose (ED50) in the experiment with Mus musculus [1] was greater than 25 mg/kg; in the experiment with Mus musculus [2] it was greater than 50 mg/kg; with Mus musculus [3], 25 mg/kg; in the experiment on Mus musculus [4], greater than 25 mg/kg.
`CN(C)CCSC1=Cc2ccccc2Oc2ccc(Cl)cc21`: the ED50 in the experiment on Mus musculus [1] was greater than 25 mg/kg; in the experiment with Mus musculus [2], greater than 50 mg/kg; in the experiment with Mus musculus [3], greater than 20 mg/kg; with Mus musculus [4], greater than 25 mg/kg; in the experiment on Mus musculus [5], greater than 20 mg/kg.
